Assay results as given in ChEMBL document CHEMBL1143734, “Design, synthesis, binding, and molecular modeling studies of new potent ligands of cannabinoid receptors” (Bioorg Med Chem, 2007).
pIC50, pKi: −log10 of the molar value.

Key:
[1] = target: T1, Fatty-acid amide hydrolase 1 (Rattus norvegicus, UniProt P97612); experiment: Inhibition of rat brain FAAH assessed as inhibition of [14C]anandamide hydrolysis
T1 sequence (P97612 whole entry): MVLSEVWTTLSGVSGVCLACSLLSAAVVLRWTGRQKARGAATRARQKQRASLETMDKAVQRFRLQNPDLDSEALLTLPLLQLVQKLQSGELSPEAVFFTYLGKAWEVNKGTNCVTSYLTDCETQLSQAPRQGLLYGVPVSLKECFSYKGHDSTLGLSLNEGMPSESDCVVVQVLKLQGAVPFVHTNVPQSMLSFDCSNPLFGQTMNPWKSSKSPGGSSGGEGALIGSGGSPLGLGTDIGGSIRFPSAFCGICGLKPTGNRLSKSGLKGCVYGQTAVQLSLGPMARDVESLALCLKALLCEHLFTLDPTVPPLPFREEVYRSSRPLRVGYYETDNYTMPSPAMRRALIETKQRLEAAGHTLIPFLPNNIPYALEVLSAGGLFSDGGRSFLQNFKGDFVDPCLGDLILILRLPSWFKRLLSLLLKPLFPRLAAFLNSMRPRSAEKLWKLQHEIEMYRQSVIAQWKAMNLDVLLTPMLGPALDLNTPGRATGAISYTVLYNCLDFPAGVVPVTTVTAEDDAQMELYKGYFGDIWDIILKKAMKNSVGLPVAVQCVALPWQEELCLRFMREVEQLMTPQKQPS
How it was run: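 Rat brain membranes incubated with [14C]anandamide (6 µM) and increasing compound concentrations in 50 mM Tris–HCl, pH 9, for 30 min at 37 °C. Mixture extracted with 2 volumes CHCl3/CH3OH (2:1). [14C]ethanolamine in the aqueous phase counted by scintillation. IC50 is the mean of n = 3 experiments.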

[2] = target: Cannabinoid receptor (Homo sapiens) (UniProt P34972+P21554); experiment: Selectivity for human CB1 receptor over human CB2 receptor; type: protein assay
Cannabinoid receptor 2 = Cannabinoid receptor 2 (Homo sapiens, UniProt P34972); experiment: Displacement of [3H]CP-55940 from human CB2 receptor expressed in HEK cells; type: cell-based, HEK293
How it was run: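 Preliminary screen at 5, 10 and 25 µM, then a complete displacement curve if binding fell by >50% at 10 µM. IC50 converted to Ki using Cheng–Prusoff. Mean of 3 separate experiments.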

Cannabinoid receptor 1 [3] = target: T2, Cannabinoid receptor 1 (Homo sapiens, UniProt P21554); experiment: (§1) Displacement of [3H]CP-55940 from human CB1 receptor expressed in HEK cells; type: cell-based, HEK293
How it was run: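 Membranes from HEK cells transfected with human CB1. Screen at 5, 10 and 25 µM, then full dose–response for compounds displacing >50% at 10 µM. […] Ki derived from IC50 by Cheng–Prusoff. Means of n = 3 separate experiments.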

Cannabinoid receptor 1 [4] = target: T2, Cannabinoid receptor 1; experiment: as §1; type: cell-based, HEK293; remark: listed apart in the source

Sequence of Cannabinoid receptor 2 (P34972 whole entry): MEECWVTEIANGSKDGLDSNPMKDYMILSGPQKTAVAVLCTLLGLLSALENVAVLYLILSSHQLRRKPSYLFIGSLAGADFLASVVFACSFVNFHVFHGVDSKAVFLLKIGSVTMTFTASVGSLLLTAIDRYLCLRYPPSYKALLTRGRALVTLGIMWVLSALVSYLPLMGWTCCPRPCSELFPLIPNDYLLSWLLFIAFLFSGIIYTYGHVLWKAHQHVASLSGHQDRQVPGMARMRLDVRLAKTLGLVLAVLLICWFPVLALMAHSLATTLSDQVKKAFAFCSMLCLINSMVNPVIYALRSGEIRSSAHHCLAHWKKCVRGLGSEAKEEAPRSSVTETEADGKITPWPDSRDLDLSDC
T2 sequence (P21554 whole entry): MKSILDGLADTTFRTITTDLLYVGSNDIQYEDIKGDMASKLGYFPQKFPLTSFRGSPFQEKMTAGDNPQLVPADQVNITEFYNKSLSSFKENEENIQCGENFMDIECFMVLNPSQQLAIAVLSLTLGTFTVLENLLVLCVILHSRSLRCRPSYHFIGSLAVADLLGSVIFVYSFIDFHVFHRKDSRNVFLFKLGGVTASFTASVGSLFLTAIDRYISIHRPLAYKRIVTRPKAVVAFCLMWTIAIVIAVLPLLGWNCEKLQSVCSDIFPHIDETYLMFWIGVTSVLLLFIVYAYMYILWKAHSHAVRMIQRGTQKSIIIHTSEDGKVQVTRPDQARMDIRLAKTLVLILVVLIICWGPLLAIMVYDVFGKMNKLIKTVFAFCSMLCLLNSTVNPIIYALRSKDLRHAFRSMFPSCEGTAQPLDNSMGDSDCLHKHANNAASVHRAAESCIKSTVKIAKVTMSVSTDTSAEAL
Sequence of Cannabinoid receptor (Homo sapiens) (P21554 whole entry, looked up): as the sequence (P21554 whole entry) above
Sequence of Cannabinoid receptor (Homo sapiens) (P34972 whole entry, looked up): as the sequence (P34972 whole entry) above

| SMILES | pIC50 [1] | Ratio Ki [2] | pIC50 (Cannabinoid receptor 2) | pIC50 (Cannabinoid receptor 1 [3]) | pKi (Cannabinoid receptor 1 [4]) | pKi (Cannabinoid receptor 2) |
| --- | --- | --- | --- | --- | --- | --- |
| CCCCCCc1ccc(OCCCCCCCCCCC(=O)NCc2ccc(OC)c(O)c2)cc1O | < 4.30 | 1.3 | < 5.00 | < 5.00 | – | – |
| CCCCCc1cc(O)cc(OCCCCCCCC(=O)NC2CC2)c1 | < 4.30 | 0.33 | – | – | 7.80 | 7.41 |
| CCCCCc1cc(O)cc(OCCCCCCCCCCCC(=O)NC2CC2)c1 | 4.30 | 2.4 | – | – | 6.12 | 6.51 |
| CCCCCCc1c(O)cccc1OCCCCCCCCCCC(=O)NCc1ccc(OC)c(O)c1 | 4.30 | – | – | – | 5.55 | 5.68 |
| CCCCCCc1ccc(OCCCCCCCCCCC(=O)NCCc2ccc(O)c(O)c2)cc1O | – | – | < 5.00 | < 5.00 | – | – |
| CCCCCCc1ccc(OCCCCCCCC(=O)NCCO)cc1O | 4.30 | 0.08 | – | – | 6.72 | 5.62 |
| CCCCCCc1ccc(OCCCCCCCCCCCC(=O)NC2CC2)cc1O | < 4.30 | – | – | < 5.00 | – | 5.40 |
| CCCCCc1cc(O)cc(OCCCCCCCCCCC(=O)NCCc2ccc(O)c(O)c2)c1 | – | – | < 5.00 | – | 6.25 | – |
| CCCCCc1cc(O)cc(OCCCCCCCCCCC(=O)NCC2CC2)c1 | < 4.30 | 6.4 | – | – | 6.29 | 7.10 |
| CCCCCCc1ccc(OCCCCCCCCCCCC(=O)NCCO)cc1O | 5.00 | – | < 5.00 | < 5.00 | – | – |
| CCCCCCc1c(O)cccc1OCCCCCCCC(=O)NC1CC1 | 4.30 | 0.17 | – | – | 6.51 | 5.74 |
| CCCCCc1cc(O)cc(OCCCCCCCCCCC(=O)NCc2ccc(OC)c(O)c2)c1 | 5.00 | 1.3 | – | – | 5.68 | 5.78 |
| CCCCCc1cc(O)cc(OCCCCCCCCCCCC(=O)NCCO)c1 | < 4.30 | 1.5 | – | – | 7.22 | 7.41 |
| CCCCCCc1ccc(OCCCCCCCCCCC(=O)NCC2CC2)cc1O | < 4.30 | – | – | < 5.00 | – | 5.54 |
| CCCCCCc1c(O)cccc1OCCCCCCCC(=O)NCCO | 4.60 | 0.07 | – | – | 6.59 | 5.40 |
| CCCCCCc1ccc(OCCCCCCCC(=O)NC2CC2)cc1O | < 4.30 | 0.2 | – | – | 7.25 | 6.55 |
| CCCCCc1cc(O)cc(OCCCCCCCC(=O)NCCO)c1 | < 4.30 | – | – | – | 6.89 | 6.41 |
